Data published in the RNAGym collection of RNA variant scans (doi:10.1038/s41586-018-0170-7).

B1: tRNA (parent)
chain: GUUCCGUUGGCGUAAUGGUAACGCGUCUCCCUCCUAAGGAGAAGACUGCGGGUUCGAGUCCCGUACGGAACG

Variants of: B1
Test: yeast fitness, log relative to wild type (ln ratio); higher = fitter; tRNA-Arg(CCU), competitive growth, 37 C, 1 M NaCl
How it was run: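 A combinatorial tRNA-Arg(CCU) variant library was carried on a HIS3 centromeric plasmid in BY4742 lacking the chromosomal gene, from two independent transformations. Pools grew 4 generations in SC-HIS at 30 °C, then ~6.5 generations (~26.5 h) in SC-HIS 1M NaCl at 37 °C, with three outputs per input. Variants were counted by 125 bp paired-end Illumina sequencing. Fitness is ln of each genotype's generations (OD-scaled log2 output/input frequency, inverse-variance weighted across replicates) over the wild-type's.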

Variant	yeast fitness (ln)
G1A U2G G6U C27U C46U A70U C71U	-0.242
G1A U2G G6U C27U A43C C66A A70U C71U	-0.433
G1A U2G G6U C27U C66A A69G A70G C71U	-0.408
G1A U2G G6U C46U A69G A70U	-0.211
G1A U2G G6U C46U A69G A70G	-0.247
G1A U2G G6U C27U A43C C46U A69G A70G	-0.192
G1A U2G G6U C27U A43C C46U A69G A70U	-0.463
G1A U2G G6A C71U	-0.136
G1A U2G G6U C46U C66U A69G A70U C71U	-0.441
G1A U2G G6U C27U A43C C46U C66U A69G C71U	-0.4
G1A U2G G6U A43C C46U C66U A69G A70G C71U	-0.371
G1A U2G G6U A43C C66A A69G A70G C71U	-0.412
U2C C27U A43C A69G C71U	-0.144
U2C A43C C46U C66U A69G A70G	-0.0788
U2C A43C C46U C66U A69G A70U	-0.191
G1A U2G G6U A43C C46U C66A C71U	-0.234
G1A U2G G6U C27U C46U C66U A69G A70U C71U	-0.462
U2C A43C A69G A70U C71U	-0.32
G1A U2G G6U C46U A69G A70U C71U	-0.279
G1A U2G G6U C27U A43C C66U A70G C71U	-0.346
G1A U2G G6U A43C C66U A69G A70U C71U	-0.4

Variant	yeast fitness (ln)
U2C C27U A43C C46U A69G A70U C71U	-0.307
G1A U2G G6U C27U A43C C46U A70G C71U	-0.426
G1A U2G G6U A43C C46U C66U C71U	-0.371
G1A U2G G6U C27U A43C A69G A70U C71U	-0.494
U2C A43C C71U	-0.168
G1A U2G G6U C46U A70U C71U	-0.511
U2C A43C A69G A70G	-0.0256
U2C A43C A69G A70U	-0.235
G1A U2G G6U C27U C66U C71U	-0.522
U2C A43C C46U C71U	-0.193
G1A U2G G6U C27U C46U C66A A69G A70G C71U	-0.417
U2C C27U	-0.0171
G1A U2G G6U C66U A69G A70U	-0.386
G1A U2G G6U C46U C66U A70U C71U	-0.722
G1A U2G G6U C27U A43C C46U A70U C71U	-0.339
U2C A43C A69G C71U	-0.138
G1A U2G G6U C27U C66U A69G A70G C71U	-0.446
U2C A43C C66A A70G C71U	-0.11
G1A U2G G6U A43C	-0.257
G1A U2G G6U A43C C46U A70U C71U	-0.226
G1A U2G G6U C27U C46U C71U	-0.259

Variant	yeast fitness (ln)
G1A U2G G6U C27U A43C C46U C66U A70U C71U	-0.647
G1A U2G G6U A43C C46U A69G A70U C71U	-0.398
G1A U2G G6U C27U C46U C66A A70G C71U	-0.239
U2C A43C C46U A69G A70G	-0.0147
U2C A43C C46U A69G A70U	-0.144
G1A U2G G6U C66A A69G A70U	-0.293
U2C A69G A70G	-0.0175
U2C A69G A70U	-0.117
G1A U2G G6U C46U A70U	-0.246
G1A U2G G6U C46U A70G	-0.282
G1A U2G G6U C66U A70G C71U	-0.264
G1A U2G G6U C27U C46U A69G A70U C71U	-0.43
G1A U2G G6U C46U C66A C71U	-0.179
G1A U2G G6U	-0.102
G1A U2G G6U A43C C46U C66U A69G C71U	-0.393
G1A U2G G6U C27U A43C C46U C66U A70G C71U	-0.466
U2C A69G A70U C71U	-0.199
U2C A43C C66U C71U	-0.24
G1A U2G G6U C27U	-0.148
G1A U2G G6U C66U A70U C71U	-0.351
U2C A43C C46U C66A A70U	-0.0333

Variant	yeast fitness (ln)
U2C A43C C46U C66A A70G	-0.058
G1A U2G G6U C46U C66A A70U C71U	0.00484
G1A U2G G6U C27U C46U C66A C71U	-0.175
U2C A43C C46U C66A A70U C71U	-0.169
G1A U2G G6U A43C C46U C66U A69G A70G	-0.365
G1A U2G G6U A43C C46U C66U A69G A70U	-0.299
G1A U2G G6U A43C C46U C66U A70U C71U	-0.399
U2C A43C C66A A69G A70U C71U	-0.368
G1A U2G G6U C66U A69G A70G C71U	-0.529
G1A U2G G6U C27U A43C C46U C66A A69G A70G C71U	-0.337
G1A U2G G6U C46U C66U A69G A70G	-0.347
G1A U2G G6U C46U C66U A69G A70U	-0.288
G1A U2G G6U A43C C46U C66A A69G A70U	-0.256
U2C A43C C46U C66U	-0.0687
U2C A43C C46U C66A	0.0909
G1A U2G G6U C46U C66A A70G C71U	-0.511
G1A U2G G6U C66U	-0.203
G1A U2G G6U C66U A69G C71U	-0.375
G1A U2G G6U C27U C66U	-0.38
U2C A43C C46U A69G A70U C71U	-0.307
G1A U2G G6U A43C A69G A70G C71U	-0.439
